These results are taken from article PMC7452071 (Acta Pharmaceutica Sinica. B, 2019).

Data set [1] concerns the target TOP1 (Bos taurus, UniProt F1MN93). The data set is described as follows: TOP1-mediated pBR322 DNA relaxation assay. It is filed as biochemical. The conditions noted are these: 100 μmol/L.
Data set [2] concerns γH2AX in HCT116 cells. The data set is described as follows: Western blot for γH2AX. It is filed as cell-based, human. The conditions noted are these: 0.5 and 5 μmol/L, 24 h. The procedure, abridged:
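HCT116 seeded at 35 × 10^4 cells/well, treated 24 h with test compound or vehicle. Cells washed in cold PBS, lysed 30 min on ice in RIPA with protease and phosphatase inhibitors, protein quantified by BCA. 30 μg resolved by SDS-PAGE, transferred to PVDF, blocked 2 h in 5% BSA, primary antibody overnight at 4 °C, secondary 1.5 h, infrared imaging.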
In general terms: A western blot detects proteins with antibodies after separation by electrophoresis.

The subject of data set [3] is A549 (lung cancer). The data set is described as follows: In vitro cell viability assay. It is filed as cell-based. The conditions noted are these: Homo sapiens, A549, 48 h, read-out: IC50 A549.
Data set [4] concerns the target TOP2α (Homo sapiens, UniProt P11388). The data set is described as follows: TOP2-mediated pBR322 DNA relaxation assay. In kind it is biochemical.
Data set [5] has as its system HCT116, MCF-7 and A549 cell lines. The data set is described as follows: In vitro cell viability assay. It is filed as cell-based. The conditions noted are these: Homo sapiens, read-out: IC50 range against the three tested cell lines. The procedure, abridged:
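Cells were grown in 10% FBS at 37 °C, 5% CO2, seeded in DMEM and held 24 h to 60%–70% confluency. They were then exposed to graded test compound concentrations or vehicle for 48 h. 10% CCK8 was added for 1–4 h at 37 °C and absorbance read at 450. IC50 was computed by the Logit method; three experiments.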

For data set [6], the target named is human recombinant HDAC1 enzyme (Homo sapiens, UniProt Q13547). The data set is described as follows: HDACs activity assay, HDAC1. In kind it is biochemical.
Sequence of human recombinant HDAC1 enzyme (Q13547 whole entry): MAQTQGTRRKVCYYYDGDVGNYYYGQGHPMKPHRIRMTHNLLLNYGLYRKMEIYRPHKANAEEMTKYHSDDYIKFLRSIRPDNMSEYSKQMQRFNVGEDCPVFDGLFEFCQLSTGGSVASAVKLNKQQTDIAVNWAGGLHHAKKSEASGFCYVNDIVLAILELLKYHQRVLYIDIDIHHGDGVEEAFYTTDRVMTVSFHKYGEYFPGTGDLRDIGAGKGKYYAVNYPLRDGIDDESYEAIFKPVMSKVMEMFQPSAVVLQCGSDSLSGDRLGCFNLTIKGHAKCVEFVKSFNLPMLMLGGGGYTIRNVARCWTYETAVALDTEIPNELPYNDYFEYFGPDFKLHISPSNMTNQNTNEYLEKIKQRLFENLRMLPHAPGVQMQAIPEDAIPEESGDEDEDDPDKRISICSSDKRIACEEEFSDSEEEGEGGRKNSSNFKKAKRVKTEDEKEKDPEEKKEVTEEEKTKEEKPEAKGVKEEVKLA
Data set [7] concerns HCT116 (colon cancer). The data set is described as follows: In vitro cell viability assay. In kind it is cell-based. The conditions noted are these: Homo sapiens.
Data set [8] relates to MCF-7 (breast cancer). The data set is described as follows: In vitro cell viability assay. In kind it is cell-based. The conditions noted are these: Homo sapiens, MCF7, 48 h, read-out: IC50 MCF-7.
Data set [9] concerns HCT116 xenograft. The data set is described as follows: In vivo tumor growth inhibition assay against HCT116 xenograft. The conditions noted are these: bid.
For data set [10], the system named is hematological cell lines (HL60, K562 and HEL). The data set is described as follows: Antiproliferative activity, hematological cell lines together. It is filed as cell-based. The conditions noted are these: read-out: IC50 range toward hematological cell lines.
Data set [11] in a line: In vitro metabolic stability in mice liver microsomes. It is filed as in vitro ADME. The conditions noted are these: female, ICR, mouse, liver microsomes, pH 7.4. (In general: Liver microsomes are a subcellular fraction often used to study metabolism.)
Where [12] appears, read: HCT-116, 48 h, read-out: IC50 HCT116.

Where two headings read alike, the source gives them in different places.

Broadly, the IC50 is the concentration at which inhibition is half-maximal. As a reminder, the half-life is the time in which the quantity being followed falls by half.

Sequence of TOP2α (P11388 whole entry): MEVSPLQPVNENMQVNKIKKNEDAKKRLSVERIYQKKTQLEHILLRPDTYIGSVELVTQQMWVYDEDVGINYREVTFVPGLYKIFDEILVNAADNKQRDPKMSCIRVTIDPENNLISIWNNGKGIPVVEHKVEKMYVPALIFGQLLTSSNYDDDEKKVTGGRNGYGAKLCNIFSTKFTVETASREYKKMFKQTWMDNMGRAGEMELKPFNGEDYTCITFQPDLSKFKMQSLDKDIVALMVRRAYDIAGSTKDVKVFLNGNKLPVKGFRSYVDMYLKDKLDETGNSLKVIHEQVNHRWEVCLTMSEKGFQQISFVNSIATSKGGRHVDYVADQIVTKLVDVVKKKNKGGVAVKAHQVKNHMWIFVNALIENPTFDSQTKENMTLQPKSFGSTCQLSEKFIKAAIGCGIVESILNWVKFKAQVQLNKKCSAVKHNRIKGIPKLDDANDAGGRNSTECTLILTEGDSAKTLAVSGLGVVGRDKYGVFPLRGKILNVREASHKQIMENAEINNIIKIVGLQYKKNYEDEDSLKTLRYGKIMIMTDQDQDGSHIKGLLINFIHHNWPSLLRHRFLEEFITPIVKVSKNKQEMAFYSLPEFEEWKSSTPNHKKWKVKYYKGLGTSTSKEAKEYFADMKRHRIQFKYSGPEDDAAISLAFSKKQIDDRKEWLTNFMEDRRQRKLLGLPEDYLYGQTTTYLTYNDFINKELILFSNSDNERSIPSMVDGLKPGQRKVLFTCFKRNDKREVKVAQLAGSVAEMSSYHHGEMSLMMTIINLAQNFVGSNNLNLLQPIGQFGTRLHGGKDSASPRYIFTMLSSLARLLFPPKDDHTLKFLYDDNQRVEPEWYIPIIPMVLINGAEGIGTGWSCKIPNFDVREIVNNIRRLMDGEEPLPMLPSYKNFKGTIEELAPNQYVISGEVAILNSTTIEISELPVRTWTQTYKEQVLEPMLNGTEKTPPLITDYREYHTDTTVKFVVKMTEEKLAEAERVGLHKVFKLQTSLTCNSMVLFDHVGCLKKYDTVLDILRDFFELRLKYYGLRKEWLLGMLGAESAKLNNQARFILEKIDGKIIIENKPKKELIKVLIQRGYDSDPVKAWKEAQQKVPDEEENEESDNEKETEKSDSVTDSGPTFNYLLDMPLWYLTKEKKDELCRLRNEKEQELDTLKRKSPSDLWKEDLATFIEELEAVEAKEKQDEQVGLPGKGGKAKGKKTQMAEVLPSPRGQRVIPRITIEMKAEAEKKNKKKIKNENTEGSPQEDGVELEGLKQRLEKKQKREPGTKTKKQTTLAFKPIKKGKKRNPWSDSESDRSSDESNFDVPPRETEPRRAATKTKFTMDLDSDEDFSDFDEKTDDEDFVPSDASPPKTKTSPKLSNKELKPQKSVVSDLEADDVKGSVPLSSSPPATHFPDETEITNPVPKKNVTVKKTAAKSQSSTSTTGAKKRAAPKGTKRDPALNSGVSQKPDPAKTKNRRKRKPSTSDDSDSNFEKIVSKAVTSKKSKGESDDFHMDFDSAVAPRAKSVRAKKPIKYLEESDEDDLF
Sequence of TOP1 (F1MN93 1-767): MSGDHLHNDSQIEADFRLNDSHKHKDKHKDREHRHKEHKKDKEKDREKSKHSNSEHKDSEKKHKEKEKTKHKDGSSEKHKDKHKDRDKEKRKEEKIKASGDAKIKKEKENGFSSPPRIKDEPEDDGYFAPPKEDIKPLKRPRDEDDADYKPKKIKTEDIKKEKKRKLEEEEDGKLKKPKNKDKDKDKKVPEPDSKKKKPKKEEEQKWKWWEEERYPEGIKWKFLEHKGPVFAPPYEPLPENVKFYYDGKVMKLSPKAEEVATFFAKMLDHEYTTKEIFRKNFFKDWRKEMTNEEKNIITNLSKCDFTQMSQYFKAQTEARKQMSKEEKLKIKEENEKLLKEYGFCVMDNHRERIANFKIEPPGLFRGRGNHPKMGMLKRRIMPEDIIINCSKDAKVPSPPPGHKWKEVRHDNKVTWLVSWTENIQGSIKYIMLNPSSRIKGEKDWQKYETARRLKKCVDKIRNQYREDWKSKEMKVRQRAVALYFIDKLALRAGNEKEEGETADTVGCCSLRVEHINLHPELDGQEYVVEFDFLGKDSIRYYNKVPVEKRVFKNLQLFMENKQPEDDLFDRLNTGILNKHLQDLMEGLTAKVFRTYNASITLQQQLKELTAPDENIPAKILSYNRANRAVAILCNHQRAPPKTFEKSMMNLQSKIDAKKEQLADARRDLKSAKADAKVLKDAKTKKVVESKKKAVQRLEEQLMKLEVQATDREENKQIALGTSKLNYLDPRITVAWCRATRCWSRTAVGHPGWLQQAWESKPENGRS

As to `CC[C@@]1(O)C(=O)OCc2c1cc1n(c2=O)Cc2cc3ccccc3nc2-1` [CPT, Camptothecin], the “TOP1 relaxation activity (supercoiled DNA band)” value in data set [1] is “obviously supercoiled DNA accumulation”.
For the compound `O=C(CCCCCCC(=O)Nc1ccccc1)NO` [Compound 1, vorinostat], the “Expression of γH2AX” value in data set [2] was “no increase”.
Consider `CN1c2ccccc2C(=O)N2[C@H](C(=O)NCCCCCCC(=O)NO)Cc3c([nH]c4ccccc34)[C@@H]12` [Compound 20a, (7S,13bS)-N-(7-(Hydroxyamino)-7-oxoheptyl)-14-methyl-5-oxo-5,7,8,13,13b,14-hexahydroindolo[2′,3′:3,4]pyrido[2,1-b]quinazoline-7-carboxamide], for which the IC50 is 27000 ± 2100 nM in data set [3]; 7200 to 27000 nM in [5]; 27 ± 2.3 nM in [6]; 7200 ± 520 nM in data set [7] (setting [12]); 15000 ± 2500 nM in [8]. For the same compound, the “TOP2 inhibitory activity (relaxation assay)” value (“TOP2 inhibitory activity” below) in data set [4] (100 μmol/L) is “inactive”.
As to `CN1c2ccccc2C(=O)N2[C@H](C(=O)NCCCCCC(=O)NO)Cc3c([nH]c4ccccc34)[C@@H]12` [Compound 20b, (7S,13bS)-N-(6-(Hydroxyamino)-6-oxohexyl)-14-methyl-5-oxo-5,7,8,13,13b,14-hexahydroindolo[2′,3′:3,4]pyrido[2,1-b]quinazoline-7-carboxamide], the IC50 is more than 50000 nM in data set [3], 53 ± 4.5 nM in data set [6], 11000 ± 1300 nM in data set [7] (setting [12]) and more than 50000 nM in data set [8]. Besides, in data set [4] (100 μmol/L), the “TOP2 inhibitory activity” value is “inactive”.
In the case of `CN1c2ccccc2C(=O)N2[C@H](C(=O)Nc3ccc(/C=C/C(=O)NO)cc3)Cc3c([nH]c4ccccc34)[C@@H]12` [Compound 25a, (7S,13bS)-N-(4-((E)-3-(Hydroxyamino)-3-oxoprop-1-en-1-yl)phenyl)-14-methyl-5-oxo-5,7,8,13,13b,14-hexahydroindolo[2′,3′:3,4]pyrido[2,1-b]quinazoline-7-carboxamide], the “Tumor growth inhibition (TGI)” value in [9] (20 mg/kg, i.p., 14 consecutive days) was 2.2%. Also, the IC50 was 10000 ± 1200 nM in data set [3]; 340 to 1000 nM in data set [10]; 89 ± 6.2 nM in data set [6]; 630 ± 520 nM in data set [7] (setting [12]); 3000 ± 250 nM in data set [8]. Moreover, the “TOP2 inhibitory activity” value in data set [4] (50 μmol/L) and in data set [4] (100 μmol/L) was “remarkable TOP2 inhibitory activities” each time. The compound further displayed a half-life at 1 μmol/L in data set [11] of 9.86 min.
Consider `CN1c2ccccc2C(=O)N2[C@H](C(=O)Nc3cccc(/C=C/C(=O)NO)c3)Cc3c([nH]c4ccccc34)[C@@H]12` [Compound 25b, (7S,13bS)-N-(3-((E)-3-(Hydroxyamino)-3-oxoprop-1-en-1-yl)phenyl)-14-methyl-5-oxo-5,7,8,13,13b,14-hexahydroindolo[2′,3′:3,4]pyrido[2,1-b]quinazoline-7-carboxamide], for which the IC50 in data set [3] was found to be 15000 ± 1400 nM; in [6], 31 ± 2.3 nM; in [7] (setting [12]), 520 ± 360 nM; in [8] it was 2200 ± 180 nM. Also, the “TOP2 inhibitory activity” value in data set [4] (50 μmol/L) and in data set [4] (100 μmol/L) was “remarkable TOP2 inhibitory activities” throughout.
As for `CN1c2ccc(F)cc2C(=O)N2[C@H](C(=O)Nc3ccc(C(=O)Nc4ccccc4N)cc3)Cc3c([nH]c4ccccc34)[C@@H]12` [Compound 30b, (7S,13bS)-N-(4-((2-Aminophenyl)carbamoyl)phenyl)-3-fluoro-14-methyl-5-oxo-5,7,8,13,13b,14-hexahydroindolo[2′,3′:3,4]pyrido[2,1-b]quinazoline-7-carboxamide], the IC50 in [3] is 7900 ± 680 nM; in data set [6], 180 ± 20 nM; in [7] (setting [12]), 2400 ± 220 nM; in data set [7] (HCT-116, read-out: IC50 HCT116), 3600 nM; in data set [8], more than 50000 nM.
On to `CN1c2ccccc2C(=O)N2[C@H](C(=O)Nc3ccc(C(=O)NO)cc3)Cc3c([nH]c4ccccc34)[C@@H]12` [Compound 32, (7S,13bS)-N-(4-(Hydroxycarbamoyl)phenyl)-14-methyl-5-oxo-5,7,8,13,13b,14-hexahydroindolo[2′,3':3,4]pyrido[2,1-b]quinazoline-7-carboxamide], for which the IC50 in data set [3] was found to be 11000 ± 1200 nM; in [6], 260 ± 24 nM; in data set [7] (setting [12]) it was 2200 ± 180 nM; in data set [8] it was 13000 ± 1400 nM. Besides, the “TOP2 inhibitory activity” value in data set [4] (50 μmol/L) and in data set [4] (100 μmol/L) was “remarkable TOP2 inhibitory activities” each time.
On to `CN1c2ccccc2C(=O)N2[C@@H](C(=O)Nc3ccc(/C=C/C(=O)NO)cc3)Cc3c([nH]c4ccccc34)[C@H]12` [ent-25a, (7R,13bR)-N-(4-((E)-3-(Hydroxyamino)-3-oxoprop-1-en-1-yl)phenyl)-14-methyl-5-oxo-5,7,8,13,13b,14-hexahydroindolo[2′,3′:3,4]pyrido[2,1-b]quinazoline-7-carboxamide], for which the IC50 came to 2800 ± 220 nM in data set [3], 18 ± 1.6 nM in [6], 530 ± 450 nM in data set [7] (setting [12]) and 1600 ± 140 nM in data set [8].
As to `CN1c2ccccc2C(=O)N2[C@@H](C(=O)Nc3cccc(/C=C/C(=O)NO)c3)Cc3c([nH]c4ccccc34)[C@H]12` [ent-25b, (7R,13bR)-N-(3-((E)-3-(Hydroxyamino)-3-oxoprop-1-en-1-yl)phenyl)-14-methyl-5-oxo-5,7,8,13,13b,14-hexahydroindolo[2′,3′:3,4]pyrido[2,1-b]quinazoline-7-carboxamide], the IC50 in data set [3] came to 20000 ± 2400 nM; in [6], 10 ± 0.6 nM; in data set [7] (setting [12]), 3100 ± 280 nM; in data set [8], 12000 ± 1500 nM.
Turning to `CN1c2ccccc2C(=O)N2[C@@H](C(=O)Nc3ccc(C(=O)Nc4ccccc4N)cc3)Cc3c([nH]c4ccccc34)[C@H]12` [ent-30a, (7R,13bR)-N-(4-((2-Aminophenyl)carbamoyl)phenyl)-14-methyl-5-oxo-5,7,8,13,13b,14-hexahydroindolo[2′,3′:3,4]pyrido[2,1-b]quinazoline-7-carboxamide], the IC50 in data set [3] was determined as 5400 ± 480 nM; in data set [6] it was 22 ± 2.1 nM; in data set [7] (setting [12]) it was 2900 ± 2000 nM; in data set [8], 17000 ± 1800 nM.
As to `CN1c2ccccc2C(=O)N2[C@@H](C(=O)Nc3ccc(C(=O)NO)cc3)Cc3c([nH]c4ccccc34)[C@H]12` [ent-32, (7R,13bR)-N-(4-(Hydroxycarbamoyl)phenyl)-14-methyl-5-oxo-5,7,8,13,13b,14-hexahydroindolo[2′,3′:3,4]pyrido[2,1-b]quinazoline-7-carboxamide], the IC50 in [3] worked out at 12000 ± 1500 nM; in [6], 10 ± 0.8 nM; in [7] (setting [12]), 1600 ± 130 nM; in data set [8], 5300 ± 500 nM.
For the compound “Evodiamine [Compound 6, reference compound]”, in [2], the “Expression of γH2AX” value is “no increase”. For the same compound, the “Tumor growth inhibition (TGI)” value in [9] (150 mg/kg, p.o., 21 days (dose of the combination not given)) worked out at 45.53%.
